Results reported in article PMC6774857 (Cell calcium, 2019).
Where two headings read alike, the source gives them in different places.

Key:
[1] = Solubility in buffered water; assay type: physicochemical
[2] = target: T1, 23 kDa NAADP binding protein(s) (Homo sapiens, UniProt Q9H910); details: Jurkat cell extracts, 23 kDa band
T1 sequence (Q9H910 1-190): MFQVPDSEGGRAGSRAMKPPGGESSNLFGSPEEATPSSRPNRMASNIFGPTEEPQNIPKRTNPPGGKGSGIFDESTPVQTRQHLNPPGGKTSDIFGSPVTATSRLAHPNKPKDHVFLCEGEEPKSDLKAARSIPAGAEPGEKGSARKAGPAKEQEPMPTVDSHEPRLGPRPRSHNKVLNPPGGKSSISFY

U2OS cells = details: cited from earlier work
[3] = target: sea urchin NAADP receptor; experiment: Competition-binding assay with [32P]-NAADP in sea urchin egg extracts; parameters: species or system Strongylocentrotus purpuratus; details: read-out: IC50 competition with [32P]-NAADP
[4] = test system: sea urchin NAADP receptor; experiment: Ca2+ release from sea urchin egg homogenates; assay type: biochemical, Strongylocentrotus purpuratus
Summary of the method: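 Ca2+ release measured in Strongylocentrotus purpuratus egg homogenate after adding test compound.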

SKBR3 cells = experiment: Microinjection of SKBR3 cells with GCaMP6M confocal Ca2+ imaging; assay type: cell-based, human; details: for EC50 of fold-change in the intensity of the Ca2+ signal: SKBR3 cells transfected with TPC2 and GCaMP6M, concentration in the micropipette
[5] = target: sea urchin NAADP receptor; details: sea urchin egg homogenates, cited from earlier work
[6] = target: sea urchin NAADP receptor; assay type: biochemical, Strongylocentrotus purpuratus; details: read-out: IC50 for desensitization; data not shown
ascidian oocytes = details: read-out: EC50 of Ca2+ mobilization; cited from earlier work

[N-]=[N+]=NCc1cc(N=[N+]=[N-])cc(C(=O)NCCCc2cncc(C(=O)O)c2)c1 [compound 4, 5-(3-(3-Azido-5-(azidomethyl)benzamido)propyl) nicotinic acid]
Solubility ([1]; buffered water at pH 4.5): low solubility | Solubility ([1]; higher pH (pH ≥ 5)): completely soluble

NC(=O)c1ccc[n+]([C@H]2O[C@@H](COP(=O)([O-])OP(=O)(O)OC[C@H]3O[C@@H](n4cnc5c(N)ncnc54)[C@H](OP(=O)(O)O)[C@@H]3O)[C@H](O)[C@@H]2O)c1 [NADP]
Fold higher concentrations required for similar protection compared with NAADP [2]: 40 fold

C#Cc1nc2c(N)ncnc2n1C1OC(COP(=O)(O)OP(=O)(O)OC[C@H]2O[C@@H]([n+]3cc(N=[N+]=[N-])cc(C(=O)[O-])c3)[C@H](O)[C@@H]2O)C(O)C1OP(=O)(O)O (some centres unmarked) [compound 9, 5-azido-8-ethynyl-NAADP]
Activity when microinjected into cultured human U2OS cells (U2OS cells): active at low concentration

5-[3-(3-Azido-5-(azidomethyl)benzamido)propyl]-NAADP [AIOC-NAADP]
IC50 [3]: 6000 nM | Calcium released, % of the amount of calcium released by 10 μM NAADP ([4]; at 1 mM): 18% | Release of Ca2+ from sea urchin egg homogenates ([4]; concentrations less than 100 μM): did not elicit release | EC50 of fold-change in the intensity of the Ca2+ signal (SKBR3 cells): 173 nM | Potency relative to 9 (SKBR3 cells; microinjection into cultured human cells, 9 data ref 56): approximately 10 fold

5-(3-(t-Boc-amino)-propyl)-NAADP [compound 3]
EC50 (agonist) ([5]; previously synthesized and tested): micromolar range

nicotinic acid adenine dinucleotide phosphate [NAADP]
IC50 [6]: 0.3 nM | EC50 of fold-change in the intensity of the Ca2+ signal (SKBR3 cells): 22 nM | EC50 ([5]; read-out: EC50 of Ca2+ mobilization): 10 to 50 nM | EC50 (ascidian oocytes): 10 to 50 nM
